NR1D1 modulator: modulates human Rev-erb alpha binding to DNA; hit rate 0.79% among 370,000; P20393; activity, % at 10 µM; Rev-erbα–FITC-DNA binding, fluorescence polarization, 90 min; AID 1259318;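 active = activity above about 14%, limit read from the data; passing the limit was not always enough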;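 also: 0% = DMSO wells with 35 nM protein and 100% = DMSO wells with 750 nM protein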
rCAG RNA binder: molecules binding r(CAG) RNA repeats. r(CAG) RNA repeat, TO-PRO-1 dye displacement fluorescence. inhibition, % at 3 µM. hit rate 1.3% among 370,000;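 active = inhibition above the plate cutoff, the mean of all test compounds on that plate plus 3 SD, cut at about 35% in these data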;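 also: 0% = DMSO alone and 100% = 100 µM mitoxantrone as full dye displacement; higher means more dye released from RNA so lower well fluorescence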
NR2E3 ag-1: human photoreceptor-specific nuclear receptor agonism | hit rate 0.35% among 360,000 | inhibition of corepressor binding, % at 3.98 µM | CHO-S Gal4-NCOR/VP16-NR2E3 two-hybrid, luciferase;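 active = inhibition above the mean of all tested compounds plus 3 SD, cut at about 70% in these data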;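 also: 0% = DMSO with NR2E3 transfected cells and 100% = cells lacking NR2E3 construct; higher means lower luciferase signal from less NR2E3 corepressor binding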
Target sequence (Q9Y5X4 whole entry, looked up, the tested form may be a part): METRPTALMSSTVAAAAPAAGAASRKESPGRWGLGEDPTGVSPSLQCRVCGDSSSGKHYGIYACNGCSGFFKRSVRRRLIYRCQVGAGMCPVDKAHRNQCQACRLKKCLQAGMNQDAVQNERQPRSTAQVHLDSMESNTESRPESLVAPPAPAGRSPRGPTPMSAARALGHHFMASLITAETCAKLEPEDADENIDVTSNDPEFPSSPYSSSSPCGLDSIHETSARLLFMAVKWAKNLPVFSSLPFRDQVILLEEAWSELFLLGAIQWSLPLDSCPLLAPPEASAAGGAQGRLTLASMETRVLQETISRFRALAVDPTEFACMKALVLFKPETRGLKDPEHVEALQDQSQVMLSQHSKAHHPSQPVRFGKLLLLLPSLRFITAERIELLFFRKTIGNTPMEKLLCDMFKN
NR2E3 ag-2: activates human photoreceptor nuclear receptor NR2E3; hit rate 0.12% among 320,000; AID 2300; Q9Y5X4; GST-NR2E3/biotin-RetCOR TR-FRET, 1536-well; inhibition of corepressor binding, % at 4.78 µM;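 active = percent inhibition above the cutoff of mean plus 3 SD of all tested compounds, set per screening campaign, cut at about 20% in these data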;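 also: 0% = DMSO wells and 100% = biotin wells as full block of FRET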
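System: GST-NR2E3 and biotin-RetCOR proteins; probe or stimulus: 7 nM biotin-RetCOR; doses: compound at 4.8 µM, single dose; schedule: Compound–protein incubation for 5 h at 4 °C; detection: time-resolved FRET; read-out: percent inhibition; controls: biotin wells as high control, 0.6% DMSO wells as low control; format: 1536-well plates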
PG9 Ab binder: small molecules binding HIV-1 gp120 antibody PG9 | TR-FRET gp120-PG9 antibody binding | hit rate 0.43% among 360,000 | inhibition, % at 6.7 µM | AID 624416; in the data active = inhibition above about 8.5%
PG9 bind confirm: confirmation of small molecules binding HIV-1 gp120 antibody PG9 | inhibition, % at 6.7 µM | TR-FRET PG9 antibody binding, biochemical | shares compounds with PG9 Ab binder | hit rate 90% among 1,500; in the data active = inhibition above about 9%
PGV04 Ab binding: PGV04 control antibody binding, counter-screen. inhibition, % at 6.7 µM. TR-FRET PGV04 antibody-gp120 binding, biochemical. shares compounds with PG9 Ab binder. hit rate 95% among 1,500; in the data active = inhibition above about 9.5%
PG9 binder DR: PG9 antibody binding, dose response; shares compounds with PG9 Ab binder; TR-FRET PG9 antibody-gp120 binding inhibition; IC50, µM; 95 tested, under 10 active; AID 651848; in the data active = IC50 below about 10 µM
PGV04 DR counter: counter-screen for PG9 binders: binding to control antibody PGV04; hit rate 20% among 95; AID 651937; TR-FRET binding to control antibody PGV04; IC50, µM; shares compounds with PG9 Ab binder
PG126 DR counter: PG126 binding, dose response counter-screen | hit rate 20% among 95 | shares compounds with PG9 Ab binder | IC50, µM | TR-FRET binding to antibody PG126, counterscreen | AID 651939
* = called active by the depositor; i = inactive; . = no result given. In the library only some 2.6% were active in any assay of this set; here they are far more common. Rule as the data show it, unless noted: active = IC50 below about 9 µM; inactive = the rest.

SMILES	NR1D1 modulator	rCAG RNA binder	NR2E3 ag-1	NR2E3 ag-2	PG9 Ab binder	PG9 bind confirm	PGV04 Ab binding	others
Cc1cc(Br)cn2cc(C(=O)O)nc12	-1	1	-16	6	16*	21*	26*
COc1ccccc1NC(=O)c1ccc(NC(=O)Cc2n[nH]c(=O)c3ccccc23)cc1	4	4	-10	4	11*	12*	18*
CC/C(=N\NC(=S)Nc1cccc(C)c1)c1ccccc1	1	1	27	1	-2	.	.
CCSc1nnc(NC(=O)c2csc(C)c2)s1	17	1	-36	2	12*	19*	31*
CC(=O)Nc1ccc(S(=O)(=O)NN=CCCc2ccccc2)cc1	-7	1	-15	.	0	.	.
O=C(Nc1ccc2c(c1)OCO2)C1CCN(c2ccc(S(=O)(=O)N3CCOCC3)cc2)CC1	0	1	-4	0	16*	27*	25*	PG9 binder DR=>67;PGV04 DR counter=i;PG126 DR counter=i
COc1ccc(NC(=O)c2oc3ccccc3c2NC(=O)C2CC2)cc1	18	6	-34	1	12*	9.0*	9	PG9 binder DR=>67;PGV04 DR counter=i;PG126 DR counter=i
CCc1nc2ccc(C(=O)NCc3ccc(OC)cc3)cn2c1N(CC)CCN(C)C	0	1	-2	.	0	.	.
Cn1c(C(=O)OCC(=O)NCc2cccs2)cc2sccc21	7	-3	2	0	9.6*	17*	27*
CCOC(=O)c1c(NC(=O)OC)sc2c1CCC2	-1	5	-23	2	1	.	.
O=C(Nc1ccc(S(=O)(=O)Nc2ncccn2)cc1)c1cccc(Br)c1	0	-1	7	.	2	.	.
CC1CCCC(NC(=O)COC(=O)c2ccc3ccccc3n2)C1C (stereo not given)	-5	-8	-16	1	15*	24*	32*
Cc1cc(C#N)cc(C)c1Oc1nc(Nc2ccc(C#N)cc2)nc(N)c1Br	2	.	.	.	.	.	.
CC(=O)c1ccc(S(=O)(=O)N(C)CCCC(=O)N2CCN(c3ncccn3)CC2)cc1	9	-2	-16	1	-4	.	.
CCCCNC(=O)Cc1c(OC)ccc2cc(Br)ccc12	3	-2	-8	18	8.6*	17*	21*
N#Cc1ccc2sn(-c3ccccc3)c(=O)c2c1	-8	2	-155	.	1	.	.
Cc1cc(C)c2c(=N)c3ccccc3n(CCCCCCCCn3c4ccccc4c(=N)c4c(C)cc(C)nc43)c2n1	-28	31	12	.	9.7*	28*	33*
CCc1nnc(NC(=O)CSc2nnc(-c3ccccc3O)n2-c2ccc(C)cc2)s1	8	-1	-5	1	11*	14*	22*
Cc1csc(NC(=O)CCCC(=O)O)c1-c1nc2ccccc2s1	5	2	-24	3	0	.	.
COC(=O)[C@]12C[C@H](CC(=O)NCc3ccc(C)o3)C(=O)N(CCC3=CCCCC3)C1=C[C@H](COCc1ccccc1)O[C@@H]2C	-5	5	.	.	1	.	.
CSc1ccccc1-c1n[nH]c(=S)o1	-3	-3	-3	.	35*	40*	52*
CC(=O)Nc1ccc(Br)c2ccccc12	-1	1	-26	11	11*	22*	23*
O=C(Nc1ccc(F)cc1)C(CCc1ccccc1)N1CCN(C(=O)c2ccco2)CC1 (stereo not given)	-2	1	.	.	1	.	.
Cc1cccc(C(=O)NNC(=O)c2c(-c3ccccc3Cl)noc2C)c1O	1	7	-20	5	0	.	.
CCN(CC)CCNc1ccnc2cc(Cl)ccc12	-2	-1	-22	2	1	.	.
SMILES	NR1D1 modulator	rCAG RNA binder	NR2E3 ag-1	NR2E3 ag-2	PG9 Ab binder	PG9 bind confirm	PGV04 Ab binding	others
COc1ccc(-n2ncc3c(=O)n(CC(=O)Nc4ccc5c(c4)OCCO5)cnc32)cc1	22	6	5	4	12*	19*	23*
O=C(c1ccc(N2CCOCC2)c([N+](=O)[O-])c1)N1CCCCC1	5	-7	7	-3	-1	.	.
C[C@H]1CN([C@@H](C)CO)C(=O)CCCn2cc(nn2)CO[C@@H]1CN(C)S(=O)(=O)c1ccc(C#N)cc1	6	4	-3	.	2	.	.
Cc1ccccc1C(=O)Nc1nnc(S(=O)(=O)N2CCCCC2)s1	-4	6	-11	11	24*	32*	40*
CCCOc1ccc(/C(O)=C2\C(=O)C(=O)N(c3ccccn3)C2c2ccccc2F)cc1C (stereo not given)	-4	17	15	10	21*	17*	24*
COc1ccc(C(=O)/C=C2/Sc3cc4c(cc3N2C)OCO4)cc1	1	2	12	-31	40*	56*	49*	PG9 binder DR=>67;PGV04 DR counter=2.4*;PG126 DR counter=2.4*
O=C1N(c2ccccc2C(F)(F)F)O[C@]1(c1ccccc1)C1CCCC1	3	-1	15	2	2	.	.
Cc1ccc(C)c(NC(=O)CN(C)C(=O)c2cc3c(s2)CCCCC3)c1	2	-5	12	0	11*	16*	22*
COc1ccccc1CNS(=O)(=O)c1ccc2c(c1)CC(C)N2C(=O)C1CC1 (stereo not given)	3	-1	29	-1	0	.	.
Brc1ccc(Br)c2cnccc12	18	0	-41	.	13*	26*	35*
CC(=O)c1cn(CC(=O)Nc2ccc(C)cc2)c2ccccc12	13	0	20	3	17*	24*	32*
S=c1nc[nH]c2c1cnn2-c1ccccc1	11	1	-30	5	17*	7	7	PG9 binder DR=>67;PGV04 DR counter=>67;PG126 DR counter=>67
Cc1c(C)c2ccc(OCC(=O)Nc3cccnc3)c(C)c2oc1=O	2	-4	-27	-5	-1	.	.
Cc1ccccc1-c1n[nH]c(=S)o1	.	-3	-34	6	35*	35*	47*
CCCc1c(C(=O)N/N=C/c2ccc(OCc3ccc(F)cc3)cc2)nnn1-c1nonc1N	-11	4	-3	.	-1	.	.
Cc1ccc(-n2nc3c(=S)[nH]nc(C)c3c2C)cc1	2	4	5	17	45*	28*	25*	PG9 binder DR=>67;PGV04 DR counter=i;PG126 DR counter=i
CCCN(CC1CC1)C(=O)c1oc(=O)c2ccccc2c1-c1ccc(C)cc1	4	1	.	.	.	.	.

From PubChem
